Experimental data as given in ChEMBL document CHEMBL4428023, “1,4-Dihydropyridines Active on the SIRT1/AMPK Pathway Ameliorate Skin Repair and Mitochondrial Function and Exhibit Inhibition of Proliferation in Cancer Cells” (J Med Chem, 2016).
Calls of active or inactive are those of the source. The calls are words filed in the database; no cut-off is given here.

What was measured:
[1] = target: 3',5'-cyclic-AMP phosphodiesterase 4D (Homo sapiens) (UniProt Q08499); experiment: Inhibition of recombinant human PDE4D assessed as phosphate release using cAMP as substrate at 50 uM after 60 mins by malachite green assay
3',5'-cyclic-AMP phosphodiesterase 4D (Homo sapiens), sequence (Q08499 whole entry): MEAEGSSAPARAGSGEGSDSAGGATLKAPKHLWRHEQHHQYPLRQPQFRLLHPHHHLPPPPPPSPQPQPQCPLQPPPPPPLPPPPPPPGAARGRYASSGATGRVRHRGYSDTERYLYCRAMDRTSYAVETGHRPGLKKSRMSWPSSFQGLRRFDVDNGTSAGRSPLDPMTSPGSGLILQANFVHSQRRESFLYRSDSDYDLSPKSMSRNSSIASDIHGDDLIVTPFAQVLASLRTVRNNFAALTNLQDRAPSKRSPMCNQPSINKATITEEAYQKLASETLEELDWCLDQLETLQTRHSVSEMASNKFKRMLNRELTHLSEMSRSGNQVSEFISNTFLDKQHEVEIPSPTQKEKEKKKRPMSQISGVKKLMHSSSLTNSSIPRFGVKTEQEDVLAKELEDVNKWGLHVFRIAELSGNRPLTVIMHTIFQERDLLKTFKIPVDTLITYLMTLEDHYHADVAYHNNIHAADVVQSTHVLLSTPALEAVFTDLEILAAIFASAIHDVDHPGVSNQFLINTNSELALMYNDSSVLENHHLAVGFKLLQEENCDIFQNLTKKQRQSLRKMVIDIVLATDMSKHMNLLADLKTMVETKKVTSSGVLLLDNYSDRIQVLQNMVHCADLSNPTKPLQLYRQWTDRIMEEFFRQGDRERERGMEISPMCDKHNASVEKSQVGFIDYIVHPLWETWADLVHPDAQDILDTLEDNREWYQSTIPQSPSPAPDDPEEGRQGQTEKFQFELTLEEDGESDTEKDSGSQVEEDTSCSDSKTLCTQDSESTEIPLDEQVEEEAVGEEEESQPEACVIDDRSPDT
Method in brief: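 Recombinant human PDE4D (20 mU) in 10 mM Tris-HCl pH 7.4 with cAMP substrate. Compounds at 50 µM in DMSO; rolipram 10 µM as positive control. Incubated 60 min at 37 °C, then phosphate release measured by malachite green absorbance at 620 nm. Mean of three determinations.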

HEY = experiment: Antiproliferative activity against human HEY cells assessed as cell viability after 72 hrs by MTT assay; format: functional, cell-based
Method in brief: (§1)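 Cells grown in RPMI with 10% fetal calf serum and penicillin, seeded in sextuplicate at 3 × 10^3 cells/well. After 24 h, cells were exposed 72 h to 5–200 µM. Viability was measured by MTT and expressed as treated/untreated × 100. IC50 was calculated from three independent experiments, reported as mean ± SD.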

HaCaT [2] = experiment: Activation of AMPK/SIRT1 in human HaCaT cells assessed as nitric oxide production at 10 uM incubated for 1 hr in presence of EX-527 by DAF-2D staining-based fluorescence assay; format: cell-based
Method in brief: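 HaCaT cells in DMEM with 10% FBS. DHP (10 µM) given for 1 h alone or together with 10 µM AMPK inhibitor compound C or 10 µM SIRT1 inhibitor EX-527. Intracellular NO read by flow cytometry after loading with 5 µM DAF-2D in medium (ex 485/em 538 nm). Expressed as % DAF-positive cells versus DMSO.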

Mus musculus [3] = experiment: Wound healing activity in CD1 mouse assessed as increased wound closure at 1 uM administered topically on wound everyday for 14 days by biopsy punch assay; format: functional, organism-based
Method in brief: (§2)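 Male CD1 mice, 8 weeks old, anaesthetized i.p. with medetomidine 1 mg/kg plus ketamine 75 mg/kg, then biopsy-punch wounded. Compound (1 µM) in 20 µL saline applied directly to the wound daily for 14 days; solvent-treated group as control. Epithelial gap and % wound closure followed over time.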

Cavia porcellus = organism: Cavia porcellus; experiment: Antagonist activity at calcium channel in guinea pig smooth muscle assessed as inhibition of calcium-induced contraction in K+-depolarized aortic strips at 50 uM
Method in brief: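 Guinea-pig isolated aortic strips depolarized with 80 mM K+; read-out is percent inhibition of calcium-induced contraction.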

Caov-3 cell line = experiment: Antiproliferative activity against human Caov3 cells assessed as cell viability after 72 hrs by MTT assay; format: functional, cell-based; details: Caov-3, 72 h; method in brief: as §1
NCI-H1299 = experiment: Antiproliferative activity against human NCI-H1299 cells assessed as cell viability after 72 hrs by MTT assay; format: functional, cell-based; details: NCI-H1299, 72 h; method in brief: as §1
C2C12 = experiment: Activation of AMPK/SIRT1 in mouse C2C12 cells assessed as increase in mitochondrial density at 30 uM after 16 hrs by Mitotracker Green staining-based confocal microscopy in presence of EX-527; format: cell-based
Method in brief: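 C2C12 myoblasts plated overnight, then in serum-free HBSS pH 7.4 and treated 16 h at 30 µM, alone or with 5 µM inhibitor (EX-527 or compound C). Mitotracker Green at 200 nM final was added for the last 30 min. Cells were fixed in 4% paraformaldehyde, permeabilized with Triton X-100 and imaged by confocal microscopy with fixed settings. Alternatively, mitochondrial fluorescence was quantified in plates.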

[4] = target: T1, NAD-dependent protein deacetylase sirtuin-1 (Homo sapiens) (UniProt Q96EB6); experiment: Activation of full-length GST-tagged recombinant human SIRT1 assessed as enzyme activity obtained without subtraction of intrinsic fluorescence using p53-based untagged peptide as substrate at 50 uM after 30 mins by SIRTainty assay
T1 sequence (whole entry): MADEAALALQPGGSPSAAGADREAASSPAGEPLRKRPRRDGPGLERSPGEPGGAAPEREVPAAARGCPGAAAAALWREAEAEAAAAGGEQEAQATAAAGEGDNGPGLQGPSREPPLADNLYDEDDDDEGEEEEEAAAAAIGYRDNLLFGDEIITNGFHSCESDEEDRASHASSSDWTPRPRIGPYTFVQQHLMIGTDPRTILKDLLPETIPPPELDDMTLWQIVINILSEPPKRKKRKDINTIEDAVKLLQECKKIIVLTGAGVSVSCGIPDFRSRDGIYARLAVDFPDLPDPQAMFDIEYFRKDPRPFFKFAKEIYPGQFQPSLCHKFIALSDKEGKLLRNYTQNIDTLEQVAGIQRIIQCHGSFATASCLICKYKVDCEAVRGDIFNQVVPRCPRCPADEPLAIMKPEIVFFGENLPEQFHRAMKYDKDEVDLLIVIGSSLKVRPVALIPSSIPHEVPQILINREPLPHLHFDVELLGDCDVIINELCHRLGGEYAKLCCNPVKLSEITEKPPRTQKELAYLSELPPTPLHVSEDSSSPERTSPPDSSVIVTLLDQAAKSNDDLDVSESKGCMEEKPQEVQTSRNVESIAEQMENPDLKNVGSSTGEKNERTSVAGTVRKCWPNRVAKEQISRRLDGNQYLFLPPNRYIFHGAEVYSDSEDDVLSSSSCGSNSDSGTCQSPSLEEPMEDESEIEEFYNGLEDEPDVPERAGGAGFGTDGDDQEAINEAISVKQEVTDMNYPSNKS

[5] = target: T1, NAD-dependent protein deacetylase sirtuin-1 (Homo sapiens); experiment: Activation of SIRT1 in human HaCaT cells assessed as H4K16 deacetylation at 1 uM after 1 hr by Western blotting method; format: cell-based
Method in brief: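 HaCaT cells treated 1 h at 1 µM, DMSO as solvent control. Cells lysed in Laemmli buffer and immunoblotted for acetyl-H4K16 (1:1000), with total histone H4 as loading control. Bands quantified by densitometry. At least three independent experiments.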

Mus musculus [6] = experiment: Wound healing activity in CD1 mouse assessed as decrease in epithelial gap at 1 uM administered topically on wound everyday for 14 days by biopsy punch assay; format: functional, organism-based; method in brief: as §2
[7] = target: T1, NAD-dependent protein deacetylase sirtuin-1 (Homo sapiens); experiment: Activation of full-length GST-tagged recombinant human SIRT1 assessed as enzyme activity obtained with subtraction of intrinsic fluorescence using p53-based untagged peptide as substrate at 50 uM after 30 mins by SIRTainty assay
[8] = target: T1, NAD-dependent protein deacetylase sirtuin-1 (Homo sapiens); experiment: Activation of SIRT1 in […] at 1 uM by fluorimetric assay; format: cell-free; details: HaCaT, TDE = time-dependent effect
HaCaT [9] = experiment: Activation of AMPK/SIRT1 in human HaCaT cells assessed as nitric oxide production at 1 uM incubated for 1 hr by DAF-2D staining-based fluorescence assay; format: cell-based
Method in brief: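 HaCaT keratinocytes grown in DMEM with 10% FBS and antibiotics. Cells treated 1 h (single-point 1 µM; dose-response at 5, 25, 50 µM). 5 µM DAF-2D added to complete medium. Cells then washed in PBS, trypsinized and analysed by flow cytometry for DAF fluorescence (ex 485/em 538 nm). Read-out is % DAF-positive cells relative to DMSO control.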

A549 = experiment: Antiproliferative activity against human A549 cells assessed as cell viability after 72 hrs by MTT assay; format: functional, cell-based; details: A549, 72 h; method in brief: as §1

## CCOC(=O)C1=CN(C(=O)c2ccccc2)C=C(C(=O)OCC)C1c1ccccc1
[1]
  inhibition: inactive
HEY
  IC50: 143 µM
HaCaT [2]
  Activity: inactive
Mus musculus [3]
  Activity: Active
Cavia porcellus
  inhibition: 12%
Caov-3 cell line
  IC50: > 200 µM
NCI-H1299
  IC50: 125 µM
C2C12
  Activity: inactive
[4]
  Activity: 244%
[5]
  Activity: Active
Mus musculus [6]
  Activity: Active
[7]
  Activity: 153%
[8]
  Activity: Tde
HaCaT [9]
  Activity: Active
A549
  IC50: 169 µM
